Assay results collected from several papers.
Medium: plasma

Oc1cc(O)c2c(c1)O[C@@H](c1ccc(O)c(O)c1)[C@@H](O)C2 — AUC(0-t) (human; oral; 100 mg; single dose): 14.2 ng·h/mL
FC(F)(F)c1ccc(CNc2ccc(Cc3c[nH]c4ncc(Cl)cc34)cn2)cn1 — AUC(0-t) (human; oral; 1200 mg; multiple doses, patients): 29500 ng·h/mL
CCCCC1=NC2(CCCC2)C(=O)N1Cc1ccc(-c2ccccc2S(=O)(=O)Nc2noc(C)c2C)c(COCC)c1 — AUC(0-t) (human; oral; 200 mg; single dose, fed, healthy volunteers, tablet): 50500 ng·h/mL
C[C@@H](Nc1cc(F)cc(F)c1)c1cc(C(=O)N(C)C)cc2c(=O)cc(N3CCOCC3)oc12 — AUC(0-t) (human; oral; 180 mg; single dose, patients): 6710 ng·h/mL
C[C@@H]1COCCN1c1cc(C2([S@](C)(=N)=O)CC2)nc(-c2cc[nH]c3nccc2-3)n1 — AUC(0-t) (human; oral; 20 mg; single dose, patients): 6770 ng·h/mL
C#Cc1cccc(Nc2ncnc3cc(OCCOC)c(OCCOC)cc23)c1 — AUC(0-t) (human; oral; 50 mg; multiple doses, once daily, patients): 24.9 µM·h
CCO[C@H]1CCN(Cc2c(OC)cc(C)c3[nH]ccc23)[C@H](c2ccc(C(=O)O)cc2)C1 — AUC(0-t) (human; oral; 50 mg; multiple doses, twice daily, patients): 8570 ng·h/mL
Nc1cc(C(F)(F)F)c(-c2cc(N3CCOCC3)nc(N3CCOCC3)n2)cn1 — AUC(0-t) (human; oral; 100 mg/day; patients): 8800 ng·h/mL
CC(C)n1cc(C#N)c2cc(-n3cc(C(=O)O)cn3)ccc21 — AUC(0-t) (human; oral; 25 mg; single dose, fasted, healthy volunteers): 5010 ng·h/mL
CCNCCCNC/C=C\CNCCCNCC — AUC(0-t) (human; intravenous; 100 mg; patients, infusion): 304 ng·h/mL
NS(=O)(=O)c1ccc(NC(=O)Nc2ccc(F)cc2)cc1 — AUC(0-t) (human; oral; 500 mg; multiple doses, once daily): 62200 ng·h/mL
COc1ccc([C@@H]2CN(C(=O)[C@@H](O)CO)C[C@@]2(C)[C@@H](C)O)cc1OC1CN(c2ccc(C)cn2)C1 — AUC(0-t) (human; oral; 0.5 mg; single dose, healthy volunteers): 188 ng·h/mL
CO[C@@H]1[C@H](OC(=O)N2CC(CCN3CCOCC3)C2)CC[C@]2(CO2)[C@H]1[C@@]1(C)O[C@@H]1CC=C(C)C — AUC(0-t) (human; subcutaneous; 0.6 mg; single dose, healthy volunteers): 1.21 ng·h/mL
C[C@@H](Oc1ccc(S(C)(=O)=O)cc1C(=O)N1C[C@@H]2C[C@]2(c2cc(C(F)(F)F)on2)C1)C(F)(F)F — AUC(0-t) (human; oral; 25 mg; fasted): 10.8 µM·h
COc1cc2c(cc1OC)CN(CCc1ccc(NC(=O)c3cc(OC)c(OC)cc3NC(=O)c3cnc4ccccc4c3)cc1)CC2 — AUC(0-t) (human; intravenous; 2 mg/kg; patients): 11.9 µM·h
OC[C@H]1O[C@@H](c2ccc(Cl)c(Cc3ccc(O[C@H]4CCOC4)cc3)c2)[C@H](O)[C@@H](O)[C@@H]1O — AUC(0-t) (human; oral; 10 mg; single dose): 1.63 µM·h
CO[C@H]1CC[C@H](N2C(=O)CNc3ncc(-c4ccc(C(C)(C)O)nc4)nc32)CC1 — AUC(0-t) (human; oral; 7.5 mg; multiple doses, patients): 299 ng·h/mL
Cc1nc(NC(=O)N2CCC[C@H]2C(N)=O)sc1-c1ccnc(C(C)(C)C(F)(F)F)c1 — AUC(0-t) (human; oral; 350 mg; patients): 27600 ng·h/mL
C[C@@]1(c2cc(NC(=O)c3ccc(C#N)cn3)ccc2F)C=CSC(N)=N1 — AUC(0-t) (human; oral; 30 mg; single dose): 2510 ng·h/mL
COCCOc1cnc2ccn([C@H](C)c3nnc4c(F)cc(-c5cnn(C)c5)cn34)c(=O)c2c1 — AUC(0-t) (human; oral; 150 mg; multiple doses, once daily, patients): 31900 ng·h/mL
COc1ccc(-n2nc(C(N)=O)c3c2C(=O)N(c2ccc(N4CCCCC4=O)cc2)CC3)cc1 — AUC(0-t) (male human; oral; 2.5 mg; single dose): 430 ng·h/mL
COc1cc(N2CCC(N3CCN(C)CC3)CC2)ccc1Nc1ncnc(Nc2ccccc2S(=O)(=O)C(C)C)n1 — AUC(0-t) (human; oral; 50 mg; multiple doses, patients): 4640 ng·h/mL
CC[C@H](C)C(=O)O[C@H]1C[C@H](O)C=C2C=C[C@H](C)[C@H](CC[C@@H](O)C[C@@H](O)CC(=O)O)[C@H]21 — AUC(0-t) (human; oral; 20 mg): 46.7 ng·h/mL
CC(C)(O)c1ccccc1-c1ccc2[nH]c(/C=C/c3ccc(C(F)(F)F)cc3)nc2c1 — AUC(0-t) (male human; oral; 225 mg; single dose, fasted): 5740 ng·h/mL
O=C(/C=C/c1cccc(S(=O)(=O)Nc2ccccc2)c1)NO — AUC(0-t) (human; intravenous; 1900 mg/m²; patients): 72100 ng·h/mL
